{
  "source": "ChEMBL document CHEMBL1148383",
  "about": "“Semisynthetic macrolide antibacterials derived from tylosin. Synthesis and structure-activity relationships of novel desmycosin analogues” (J Med Chem, 2004)",
  "key": {"[1]": {"test": "Tmax in brain of mice at the oral dose of 50 mg/kg", "format": "ADME, organism-based", "parameters": "dose 50 mg/kg, route oral", "conditions": "mouse"}, "[2]": {"test": "Tmax in kidney of mice at the oral dose of 50 mg/kg", "format": "ADME, organism-based", "parameters": "dose 50 mg/kg, route oral", "conditions": "mouse"}, "[3]": {"test": "Tmax in liver of mice at the oral dose of 50 mg/kg", "format": "ADME, organism-based", "parameters": "dose 50 mg/kg, route oral", "conditions": "mouse"}, "[4]": {"test": "Tmax in lungs of mice at the oral dose of 50 mg/kg", "format": "ADME, organism-based, Lung", "parameters": "dose 50 mg/kg, route oral", "conditions": "mouse"}, "[5]": {"test": "Tmax in spleen of mice at the oral dose of 50 mg/kg", "format": "ADME, organism-based", "parameters": "dose 50 mg/kg, route oral", "conditions": "mouse"}, "[6]": {"system": "Mus musculus", "test": "T2 in kidney of mice at the oral dose of 50 mg/kg", "format": "ADME, organism-based", "parameters": "dose 50 mg/kg, route oral", "conditions": "in vivo"}, "[7]": {"system": "Mus musculus", "test": "T2 in liver of mice at the oral dose of 50 mg/kg", "format": "ADME, organism-based", "parameters": "dose 50 mg/kg, route oral", "conditions": "in vivo"}, "[8]": {"system": "Mus musculus", "test": "T2 in lungs of mice at the oral dose of 50 mg/kg", "format": "ADME, organism-based, Lung", "parameters": "dose 50 mg/kg, route oral", "conditions": "in vivo"}, "[9]": {"test": "Cmax in spleen of mice at the oral dose of 50 mg/kg", "format": "ADME, organism-based", "parameters": "dose 50 mg/kg, route oral", "conditions": "mouse"}, "[10]": {"system": "Mus musculus", "test": "C2 in kidney of mice at the oral dose of 50 mg/kg", "format": "ADME, organism-based", "parameters": "dose 50 mg/kg, route oral", "conditions": "in vivo"}, "[11]": {"system": "Mus musculus", "test": "C2 in liver of mice at the oral dose of 50 mg/kg", "format": "ADME, organism-based", "parameters": "dose 50 mg/kg, route oral", "conditions": "in vivo"}, "[12]": {"system": "Mus musculus", "test": "C2 in lungs of mice at the oral dose of 50 mg/kg", "format": "ADME, organism-based, Lung", "parameters": "dose 50 mg/kg, route oral", "conditions": "in vivo"}, "[13]": {"system": "Mus musculus", "test": "C2 in spleen of mice at the oral dose of 50 mg/kg", "format": "ADME, organism-based", "parameters": "dose 50 mg/kg, route oral", "conditions": "in vivo"}, "[14]": {"test": "Cmax in kidney of mice at the oral dose of 50 mg/kg", "format": "ADME, organism-based", "parameters": "dose 50 mg/kg, route oral", "conditions": "mouse"}, "[15]": {"test": "Cmax in liver of mice at the oral dose of 50 mg/kg", "format": "ADME, organism-based", "parameters": "dose 50 mg/kg, route oral", "conditions": "mouse"}, "[16]": {"test": "Cmax in lungs of mice at the oral dose of 50 mg/kg", "format": "ADME, organism-based, Lung", "parameters": "dose 50 mg/kg, route oral", "conditions": "mouse"}, "[17]": {"system": "Escherichia coli", "test": "Antibacterial activity against Escherichia coli ATCC […]", "format": "functional", "method_in_brief": "(§1)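 MICs were determined by broth microdilution following NCCLS guidelines. The test panel includes erythromycin-susceptible strains and erythromycin-resistant strains with constitutive or inducible MLSB phenotypes or with efflux resistance.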"}, "[18]": {"system": "Enterococcus faecalis", "test": "Antibacterial activity against Enterococcus faecalis ATCC 29212", "format": "functional", "method_in_brief": "as §1"}, "[19]": {"system": "Haemophilus influenzae", "test": "Antibacterial activity against Haemophilus influenzae ATCC 49247", "format": "functional", "method_in_brief": "as §1"}, "[20]": {"system": "Streptococcus pneumoniae", "test": "Antibacterial activity against Streptococcus pneumoniae PSCB-0541", "format": "functional", "method_in_brief": "as §1"}, "[21]": {"system": "Staphylococcus aureus", "test": "Antibacterial activity against Staphylococcus aureus ATCC 13709", "format": "functional", "method_in_brief": "as §1"}, "[22]": {"system": "Staphylococcus aureus", "test": "Antibacterial activity against Staphylococcus aureus PSCB-0330", "format": "functional", "method_in_brief": "as §1"}, "[23]": {"system": "Streptococcus pyogenes", "test": "Antibacterial activity against Streptococcus pyogenes PSCB-0543", "format": "functional", "method_in_brief": "as §1"}, "[24]": {"system": "Streptococcus pyogenes", "test": "Antibacterial activity against Streptococcus pyogenes PSCB-0545", "format": "functional", "method_in_brief": "as §1"}, "[25]": {"system": "Staphylococcus aureus", "test": "Antibacterial activity against Staphylococcus aureus PSCB-0331", "format": "functional", "method_in_brief": "as §1"}, "[26]": {"system": "Staphylococcus aureus", "test": "Antibacterial activity against Staphylococcus aureus PSCB-0538", "format": "functional", "method_in_brief": "as §1"}, "[27]": {"system": "Mus musculus", "test": "T2 in spleen of mice at the oral dose of 50 mg/kg", "format": "ADME, organism-based", "parameters": "dose 50 mg/kg, route oral", "conditions": "in vivo"}},
  "data": [
    {"smiles": "CC[C@H]1OC(=O)C[C@@H](O)[C@H](C)[C@@H](OC2OC(C)C(O)C(N(C)C)C2O)[C@@H](C/C=C/C(C)=O)C[C@@H](C)C(=O)/C=C/C(C)=C/[C@@H]1COC1OC(C)C(O)C(OC)C1OC", "note": "(some centres not stated)", "values": [
      {"measurement": "Tmax", "setting": "[1]", "value": 0, "unit": "h"},
      {"measurement": "Tmax", "setting": "[2]", "value": 2, "unit": "h"},
      {"measurement": "Tmax", "setting": "[3]", "value": 2, "unit": "h"},
      {"measurement": "Tmax", "setting": "[4]", "value": 2, "unit": "h"},
      {"measurement": "Tmax", "setting": "[5]", "value": 0.5, "unit": "h"},
      {"measurement": "T2", "setting": "[6]", "value": 4, "unit": "h"},
      {"measurement": "T2", "setting": "[7]", "value": 4, "unit": "h"},
      {"measurement": "T2", "setting": "[8]", "value": 0.5, "unit": "h"},
      {"measurement": "Cmax", "setting": "[9]", "value": 7970, "unit": "ng/g"},
      {"measurement": "C2", "setting": "[10]", "value": 4.58, "unit": "µg/g"},
      {"measurement": "C2", "setting": "[11]", "value": 24.43, "unit": "µg/g"},
      {"measurement": "C2", "setting": "[12]", "value": 10.24, "unit": "µg/g"},
      {"measurement": "C2", "setting": "[13]", "value": 7, "unit": "µg/g"},
      {"measurement": "Cmax", "setting": "[14]", "value": 14300, "unit": "ng/g"},
      {"measurement": "Cmax", "setting": "[15]", "value": 33300, "unit": "ng/g"},
      {"measurement": "Cmax", "setting": "[16]", "value": 10400, "unit": "ng/g"},
      {"measurement": "MIC", "setting": "[17]", "value": 128, "unit": "µg/mL"},
      {"measurement": "MIC", "setting": "[18]", "value": 1, "unit": "µg/mL"},
      {"measurement": "MIC", "setting": "[19]", "value": 4, "unit": "µg/mL"},
      {"measurement": "MIC", "setting": "[20]", "value": 2, "unit": "µg/mL"},
      {"measurement": "MIC", "setting": "[21]", "value": 0.25, "unit": "µg/mL"},
      {"measurement": "MIC", "setting": "[22]", "value": 128, "unit": "µg/mL"},
      {"measurement": "MIC", "setting": "[23]", "value": 0.5, "unit": "µg/mL"},
      {"measurement": "MIC", "setting": "[24]", "value": 0.5, "unit": "µg/mL"},
      {"measurement": "MIC", "setting": "[25]", "value": 0.5, "unit": "µg/mL"},
      {"measurement": "MIC", "setting": "[26]", "value": 0.25, "unit": "µg/mL"},
      {"measurement": "T2", "setting": "[27]", "value": 2, "unit": "h"}
    ]}
  ]
}
